pIC50: −log10 of the molar value. Calls of active or inactive are those of the source. The calls are words filed in the database; no cut-off is given here.
Experiments:
[1] = Induction of apoptosis in human P493-6 cells assessed as early apoptotic cells at 25 uM incubated for 24 hrs by Annexin V/PI staining based flow cytometry analysis (reference value: 2.52 %); assay type: functional
[2] = molecular target: Myc proto-oncogene protein (Homo sapiens) (UniProt P01106); assay: Binding affinity to MYC in human P493-6 cells assessed as thermal stabilization by measuring melting temperature at 25 uM measured for 2 hrs by CETSA analysis (reference value: 42 degreeC)
Sequence of Myc proto-oncogene protein (Homo sapiens) (P01106 whole entry): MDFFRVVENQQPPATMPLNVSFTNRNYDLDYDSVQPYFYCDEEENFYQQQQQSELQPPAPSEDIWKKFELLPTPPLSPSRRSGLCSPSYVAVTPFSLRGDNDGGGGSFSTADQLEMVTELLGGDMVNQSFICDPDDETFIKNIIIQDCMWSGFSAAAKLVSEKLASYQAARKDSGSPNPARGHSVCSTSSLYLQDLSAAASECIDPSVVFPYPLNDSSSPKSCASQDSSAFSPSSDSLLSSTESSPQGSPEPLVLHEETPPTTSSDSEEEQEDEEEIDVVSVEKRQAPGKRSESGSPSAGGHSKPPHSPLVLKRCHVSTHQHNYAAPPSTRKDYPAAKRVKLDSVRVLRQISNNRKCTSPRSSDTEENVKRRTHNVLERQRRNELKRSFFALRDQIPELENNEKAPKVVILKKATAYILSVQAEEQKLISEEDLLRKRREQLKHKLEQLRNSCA

P493-6 [3] = assay: Downregulation of CDC25C mRNA expression in human P493-6 cells at 25 uM incubated for 12 hrs by qRT-PCR analysis; assay type: functional, cell-based
Summary of the method: (§1)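 Cells (500,000/well) were cultured with or without 25 µM for the indicated time. Total RNA was extracted with TRIzol and reverse-transcribed. qPCR used SYBR green with target-gene primers, reported as ΔΔCT.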

[4] = Induction of apoptosis in human P493-6 cells assessed as necrotic cells at 25 uM incubated for 24 hrs by Annexin V/PI staining based flow cytometry analysis (reference value: 0.11 %); assay type: functional
MDA-MB-468 [5] = assay: Downregulation of E2F2 mRNA expression in human MDA-MB-468 cells at 25 uM incubated at 48 hrs by qRT-PCR analysis; assay type: functional, cell-based; summary of the method: as §1
P493-6 [6] = assay: Antiproliferative activity against tetracycline-treated human P493-6 cells expressing MYC assessed as inhibition of cell proliferation at 25 uM incubated for 96 hrs by cell titer glo assay; assay type: functional, cell-based
Summary of the method: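 P493-6 cells, either untreated (high MYC) or MYC-off after 0.1 µg/mL tetracycline for 72 h, were exposed to 25 µM for 96 h. Read-out was % survival by CellTiter-Glo luminescence. Mean ± SD, n = 6, unpaired t-test.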

MDA-MB-468 [7] = assay: Downregulation of E2F2 mRNA expression in human MDA-MB-468 cells at 25 uM incubated for 12 hrs by qRT-PCR analysis; assay type: functional, cell-based; summary of the method: as §1
MDA-MB-468 [8] = assay: Induction of apoptosis in human MDA-MB-468 cells cultured as 3D spheroids assessed as inhibition of cell growth incubated for 5 days; assay type: functional, cell-based; details: time 5.0 day
Summary of the method: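 Cells plated at 4000 per well in low-attachment 24-well plates and grown in Mammocult medium for 48 h to form mammospheres. Spheres then exposed to 25 uM compound for 5 days, with untreated control wells. Read-out was imaging of the mammospheres formed.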

[9] = molecular target: T1, c-Myc/c-Max (Homo sapiens) (UniProt P01106+P61244); assay: Disruption of MYC-MAX interaction in human P493-6 cells assessed as reduction in myc level at 25 uM; assay type: cell-based
T1 sequence (P01106 whole entry): as above
T1 sequence (P61244 2-160 partner limits assumed): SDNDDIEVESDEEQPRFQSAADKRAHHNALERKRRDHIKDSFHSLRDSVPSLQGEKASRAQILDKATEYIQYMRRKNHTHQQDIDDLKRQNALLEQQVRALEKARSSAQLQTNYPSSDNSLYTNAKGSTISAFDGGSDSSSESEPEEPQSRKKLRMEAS

MDA-MB-468 [10] = assay: Downregulation of CCNA2 mRNA expression in human MDA-MB-468 cells at 25 uM incubated at 48 hrs by qRT-PCR analysis; assay type: functional, cell-based; summary of the method: as §1
P493-6 [11] = assay: Induction of apoptosis in human P493-6 cells assessed as effect on cleaved PARP level at 50 uM incubated for 24 hrs
MDA-MB-468 [12] = assay: Antitumor activity against human MDA-MB-468 cells xenografted in mouse assessed as reduction in mYC expression at 10 mg/kg, sc measured at 14 to 26 days by IHC analysis; details: time 14-26 day
MDA-MB-468 [13] = assay: Downregulation of CCNA2 mRNA expression in human MDA-MB-468 cells at 25 uM incubated for 12 hrs by qRT-PCR analysis; assay type: functional, cell-based; summary of the method: as §1
P493-6 [14] = assay: Downregulation of E2F1 mRNA expression in human P493-6 cells at 25 uM incubated for 12 hrs by qRT-PCR analysis; assay type: functional, cell-based; summary of the method: as §1
P493-6 [15] = assay: Downregulation of CDK1 mRNA expression in human P493-6 cells at 25 uM incubated for 12 hrs by qRT-PCR analysis; assay type: functional, cell-based; summary of the method: as §1
[16] = molecular target: T1, c-Myc/c-Max (Homo sapiens); assay: Disruption of MYC-MAX heterodimerization in human P493-6 cells incubated for 12 hrs; assay type: cell-based
Summary of the method: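 Cells were given 25 µM or DMSO for 0, 3, 5 and 12 h. Cytoplasmic and nuclear lysate fractions were pooled. 2 mg protein was immunoprecipitated with MYC antibody overnight, then protein A/G beads for 4 h at 4 °C. Bound MAX was detected by western blot and quantified relative to MYC; MAX input was also measured.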

[17] = molecular target: T1, c-Myc/c-Max (Homo sapiens); assay: Disruption of MYC-MAX interaction in human MDA-MB-468 cells assessed as reduction in myc level at 25 uM; assay type: cell-based
[18] = Induction of apoptosis in human P493-6 cells assessed as necrotic cells at 50 uM incubated for 24 hrs by Annexin V/PI staining based flow cytometry analysis (reference value: 0.11 %); assay type: functional
MCF7 = assay: Antiproliferative activity against human MCF7 cells assessed as cell viability incubated for 96 hrs by MTT assay; assay type: functional, cell-based; details: MCF7, 96 h
Summary of the method: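 Adherent cells (2000/well) attached overnight, then exposed to compounds at 0.14–100 µM for 96 h in DMEM with 10% FBS. MTT at 0.5 mg/mL for 4 h in the dark, formazan dissolved in DMSO, absorbance at 570 nm. Compounds were freshly prepared in DMSO, with DMSO below 1%.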

## N#Cc1cc2c(-c3ccc(Cl)cc3)nn(-c3ccccc3)c2[nH]c1=O
[1]
  Activity: 3.1%
[2]
  Tm: 38 °C
P493-6 [3]
  Activity: Active
[4]
  Activity: 0.095%
MDA-MB-468 [5]
  Activity: Active
P493-6 [6]
  Activity: Active
MDA-MB-468 [7]
  Activity: Active
MDA-MB-468 [8]
  Activity: Active
[9]
  Activity: Active
MDA-MB-468 [10]
  Activity: Active
P493-6 [11]
  Activity: Active
MDA-MB-468 [12]
  Activity: Active
MDA-MB-468 [13]
  Activity: Active
P493-6 [14]
  Activity: Active
P493-6 [15]
  Activity: Active
[16]
  Activity: Active
[17]
  Activity: Active
[18]
  Activity: 0.11%
MCF7
  pIC50: 4.40
